In ChEMBL document CHEMBL1147094, “Novel in vivo model for the study of human immunodeficiency virus type 1 transcription inhibitors: evaluation of new 6-desfluoroquinolone derivatives” (Antimicrob Agents Chemother, 2007):
Values after ≈ are worked out from the molar mass of the structure shown. Active and inactive are the calls of the source. The calls are words filed in the database; no cut-off is given here.

Legend:
[1] = system: Human immunodeficiency virus 1; test: Antiviral activity against human PMA stimulated HIV1 expression in latently HIV1 infected U1 cells assessed as decrease in mRNA production; format: functional, organism-based
[2] = system: Human immunodeficiency virus 1; test: Antiviral activity against human TNF alpha-stimulated HIV1 expression in latently HIV1 infected U1 cells assessed as inhibition of viral p24 production; format: functional, organism-based
[3] = system: Human immunodeficiency virus 1; test: Antiviral activity against human PMA-stimulated HIV1 expression in latently HIV1 infected OM10.1 cells assessed as inhibition of viral p24 production; format: functional, organism-based
[4] = Selectivity index, CC50 for OM10.1 cells to EC50 for HIV1 infected OM10.1 cells; format: functional
Method in brief: (§1)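 OM-10.1 cells at 500,000 cells/ml were exposed to compound for 2 h, then stimulated with 1 ng/ml hTNF-α or 0.02 µM PMA for 2 days at 37°C. Viability was read by MTT staining. The selectivity index is CC50 from MTT divided by EC50 from p24 ELISA run in the same cultures.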

[5] = system: Human immunodeficiency virus 1; test: Antiviral activity against PMA stimulated HIV1 expression in latently HIV1 infected OM10.1 cells assessed as inhibition of viral mRNA production; format: functional, organism-based
[6] = system: Human immunodeficiency virus 1; test: Inhibition of viral reactivation in SCID mouse inoculated with HIV1 infected OM10.1 cells at 50 mg/kg, ip for 3 days prior to hTNF alpha administration assessed as viral loads after 18 hrs; format: functional, organism-based; set-up: dose 50 mg/kg
[7] = system: Human immunodeficiency virus 1; test: Antiviral activity against latently HIV1 infected OM10.1 cells assessed as inhibition of viral p24 antigen production; format: functional, organism-based
[8] = system: Human immunodeficiency virus 1; test: Antiviral activity against HIV1 BaL chronically infected human M/M cells; format: functional, organism-based; details: Human immunodeficiency virus 1, BaL
[9] = system: Human immunodeficiency virus 1; test: Antiviral activity against human TNF-alpha stimulated HIV1 expression in latently HIV1 infected OM10.1 cells assessed as inhibition of viral mRNA production; format: functional, organism-based
[10] = Cytotoxicity against latently HIV1 infected OM10.1 cells by MTT method; format: cell-based; details: human, OM10.1 cells latently infected with HIV-1; method in brief: as §1
[11] = system: Human immunodeficiency virus 1; test: Antiviral activity against latently HIV1 infected U1 cells assessed as inhibition of viral p24 antigen production; format: functional, organism-based
[12] = system: Human immunodeficiency virus 1; test: Antiviral activity against HIV1 BaL acutely infected human M/M cells; format: functional, organism-based; details: Human immunodeficiency virus 1, BaL
[13] = system: Human immunodeficiency virus 1; test: Antiviral activity against human PMA-stimulated HIV1 expression in latently HIV1 infected U1 cells assessed as inhibition of viral p24 production; format: functional, organism-based
[14] = system: Human immunodeficiency virus 1; test: Antiviral activity against human TNF alpha-stimulated HIV1 expression in latently HIV1 infected OM10.1 cells assessed as inhibition of viral p24 production; format: functional, organism-based
[15] = system: Human immunodeficiency virus 1; test: Antiviral activity against human TNF-alpha stimulated HIV1 expression in latently HIV1 infected U1 cells assessed as decrease in mRNA production; format: functional, organism-based

SMILES: Cn1cc(C(=O)O)c(=O)c2ccc(N3CCN(c4cccc(C(F)(F)F)c4)CC3)cc21
- Activity [1]: Dose-dependent effect
- Activity [2]: Dose-dependent effect
- EC50 [3]: 0.039 µg/mL (≈ 0.0904 µM)
- Ratio CC50/EC50 [4]: 125
- IC50 [5]: 0.032 µg/mL (≈ 0.0742 µM)
- Activity [6]: Active
- Activity [7]: Dose-dependent effect
- EC50 [8]: 0.05 µg/mL (≈ 0.116 µM)
- EC90 [8]: 1 µg/mL (≈ 2.32 µM)
- IC50 [9]: 0.067 µg/mL (≈ 0.155 µM)
- CC50 [10]: 5 µg/mL (≈ 11.6 µM)
- Activity [11]: Dose-dependent effect
- EC50 [12]: 0.05 µg/mL (≈ 0.116 µM)
- EC90 [12]: 1 µg/mL (≈ 2.32 µM)
- Activity [13]: Dose-dependent effect
- EC50 [14]: 0.054 µg/mL (≈ 0.125 µM)
- Activity [15]: Dose-dependent effect

SMILES: Cn1cc(C(=O)O)c(=O)c2ccc(N3CCN(c4nc5ccccc5s4)CC3)cc21
- Activity [1]: Dose-dependent effect
- Activity [2]: Dose-dependent effect
- EC50 [3]: 0.04 µg/mL (≈ 0.0951 µM)
- Ratio CC50/EC50 [4]: 125
- IC50 [5]: 0.04 µg/mL (≈ 0.0951 µM)
- Activity [6]: Active
- Activity [7]: Dose-dependent effect
- EC50 [8]: 0.011 µg/mL (≈ 0.0262 µM)
- EC90 [8]: 0.16 µg/mL (≈ 0.381 µM)
- IC50 [9]: 0.06 µg/mL (≈ 0.143 µM)
- CC50 [10]: 5 µg/mL (≈ 11.9 µM)
- Activity [11]: Dose-dependent effect
- EC50 [12]: 0.025 µg/mL (≈ 0.0595 µM)
- EC90 [12]: 0.2 µg/mL (≈ 0.476 µM)
- Activity [13]: Dose-dependent effect
- EC50 [14]: 0.045 µg/mL (≈ 0.107 µM)
- Activity [15]: Dose-dependent effect
